Data as given in ChEMBL document CHEMBL4616665, “Synthesis and Identification of a Novel Lead Targeting Survivin Dimerization for Proteasome-Dependent Degradation” (J Med Chem, 2020).
Calls of active or inactive are those of the source. The calls are words filed in the database; no cut-off is given here.

Tests used:
PC-3 [1] = assay: Cytotoxicity against human PC3 cells assessed as reduction in cell viability by MTT assay; assay type: functional, cell-based
PC-3 [2] = assay: Cytotoxicity against human PC3 cells assessed as reduction in cell viability measured after 72 hrs by methylene blue staining based assay; assay type: functional; details: PC-3, 72 h
Summary of the method: (§1)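 Methylene blue survival assay. Prostate cancer cells in RPMI with 10% FBS were seeded at 2000–3500 cells/well and exposed to a concentration series for 72 h. Cells were then methanol-fixed, stained with 1% methylene blue in 10 mM borate for 1 h, washed, and the dye dissolved in ethanol/0.1 M HCl (1:1). OD650nm was read. IC50 came from fitted dose–response curves; three independent experiments.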

LNCaP C4-2 [3] = assay: Cytotoxicity against human C4-2 cells assessed as reduction in cell viability measured after 72 hrs by methylene blue staining based assay; assay type: functional; details: LNCaP C4-2, 72 h; summary of the method: as §1
LNCaP C4-2 [4] = assay: Cytotoxicity against human C4-2 cells transfected with pcDNA3.1 assessed as reduction in cell viability measured after 72 hrs by methylene blue staining based assay; assay type: functional; details: LNCaP C4-2, 72 h; summary of the method: as §1
PC-3 [5] = assay: Down regulation of CIAP1 expression in human PC3 cells by Western blot analysis; assay type: functional, cell-based
PC-3 [6] = assay: Induction of apoptosis in human PC3 cells assessed as increase in cleavage of caspase-3 by Western blot analysis; assay type: functional, cell-based
Summary of the method: (§2)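 C4-2 or PC-3 cells were treated at a range of concentrations, and cleaved caspase 3 was measured by Western blot. Quantification was from three independent experiments.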

PC-3 [7] = assay: Antitumor activity against human PC3 cells xenografted in NSG mouse assessed as reduction in tumor size at 100 mg/kg, po administered via gavage every other day for 10 times and measured post last dose; assay type: functional, organism-based
Summary of the method: (§3)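 PC-3 cells (3 × 10^6, in media) implanted in hind flanks of 6-week-old male NSG mice. Once tumors reached ~100 mm3, mice were randomized into two groups of 5. Vehicle (90% corn oil/10% DMSO) or 100 mg/kg was given by oral gavage every other day for ten doses. Body weight and tumor size were measured every 2 days. At sacrifice, tumors were excised for survivin Western blot and staining, and major organs were wet-weighed.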

LNCaP C4-2 [8] = assay: Down regulation of XIAP expression in human C4-2 cells by Western blot analysis; assay type: functional, cell-based
[9] = target: Baculoviral IAP repeat-containing protein 5 (Homo sapiens) (UniProt O15392); assay: Inhibition of survivin homodimerization in human C4-2 cells assessed as increase in survivin degradation in presence of proteasome inhibitor MG132 by Western blot analysis; assay type: cell-based; details: LNCaP C4-2
Chain of Baculoviral IAP repeat-containing protein 5 (Homo sapiens) (O15392 whole entry): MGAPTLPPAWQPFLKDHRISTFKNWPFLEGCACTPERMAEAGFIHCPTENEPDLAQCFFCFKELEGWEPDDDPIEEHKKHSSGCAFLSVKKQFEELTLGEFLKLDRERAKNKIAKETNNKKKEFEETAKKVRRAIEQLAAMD
Summary of the method: (§4)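 Cells were pretreated for 1 h with proteasome inhibitor MG132 or bortezomib before compound treatment. Survivin was then assessed by Western blot with actin loading control, quantified from three independent experiments.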

PC-3 [10] = assay: Antitumor activity against human PC3 cells xenografted in NSG mouse assessed as change in tumor color at 100 mg/kg, po administered via gavage every other day for 10 times and measured post last dose; assay type: functional, organism-based; summary of the method: as §3
[11] = target: Baculoviral IAP repeat-containing protein 5 (Homo sapiens) (UniProt O15392); assay: Inhibition of survivin homodimerization in human C4-2 cells assessed as increase in survivin degradation in presence of proteasome inhibitor bortezomib by Western blot analysis; assay type: cell-based; details: LNCaP C4-2; summary of the method: as §4
[12] = target: Baculoviral IAP repeat-containing protein 5 (Homo sapiens) (UniProt O15392); assay: Inhibition of survivin homodimerization in human C4-2 cells assessed as increase in survivin degradation by measuring survivin half life at 10 uM incubated up to 6 hrs in presence of cycloheximide by Western blot analysis (reference value: 2.2 hrs); assay type: cell-based; details: LNCaP C4-2
Summary of the method: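 C4-2 or PC-3 cells were pretreated with 10 μM cycloheximide for 1 h, then chased with or without 10 μM compound, or with DMSO, for 0–6 h. Remaining survivin was measured by Western blot with actin as loading control. Band densities were quantified from three independent experiments to derive half-life.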

[13] = target: Baculoviral IAP repeat-containing protein 5 (Homo sapiens) (UniProt O15392); assay: Inhibition of survivin homodimerization in human PC3 cells assessed as increase in survivin degradation by measuring survivin half life at 10 uM incubated up to 6 hrs in presence of cycloheximide by Western blot analysis (reference value: 2.3 hrs); details: PC-3
[14] = Toxicity in NSG mouse xenografted in human PC3 cells assessed as effect on lung weight at 100 mg/kg, po administered via gavage every other day for 10 times and measured post last dose; assay type: organism-based, PC-3; details: in vivo; summary of the method: as §3
PC-3 [15] = assay: Antitumor activity against human PC3 cells xenografted in NSG mouse assessed as suppression of tumor growth at 100 mg/kg, po administered via gavage every other day for 10 times and measured every 2 days during compound dosing; assay type: functional, organism-based; summary of the method: as §3
LNCaP C4-2 [16] = assay: Induction of apoptosis in human C4-2 cells at 3 uM measured after 48 hrs by Annexin V-FITC/propidium iodide staining based flow cytometry relative to control; assay type: functional
Summary of the method: (§5)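 C4-2 or PC-3 cells were treated with 3 μM compound or DMSO for 48 h, harvested, washed, and stained with annexin V-FITC and propidium iodide. Apoptosis was analysed by flow cytometry with excitation at 488 […]; three independent experiments.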

[17] = Solubility of the compound in corn oil; assay type: physicochemical
[18] = Toxicity in NSG mouse xenografted in human PC3 cells assessed as effect on kidney weight at 100 mg/kg, po administered via gavage every other day for 10 times and measured post last dose; assay type: organism-based, PC-3; details: in vivo; summary of the method: as §3
LNCaP C4-2 [19] = assay: Down regulation of survivin expression in human C4-2 cells by Western blot analysis; assay type: functional, cell-based
PC-3 [20] = assay: Down regulation of CIAP2 expression in human PC3 cells by Western blot analysis; assay type: functional, cell-based
PC-3 [21] = assay: Down regulation of survivin expression in human PC3 cells by Western blot analysis; assay type: functional, cell-based
[22] = Toxicity in NSG mouse xenografted in human PC3 cells assessed as effect on stomach weight at 100 mg/kg, po administered via gavage every other day for 10 times and measured post last dose; assay type: organism-based, PC-3; details: in vivo; summary of the method: as §3
[23] = Toxicity in NSG mouse xenografted in human PC3 cells assessed as effect on heart weight at 100 mg/kg, po administered via gavage every other day for 10 times and measured post last dose; assay type: organism-based, PC-3; details: in vivo; summary of the method: as §3
[24] = Toxicity in NSG mouse xenografted in human PC3 cells assessed as effect on liver weight at 100 mg/kg, po administered via gavage every other day for 10 times and measured post last dose; assay type: organism-based, PC-3; details: in vivo; summary of the method: as §3
[25] = target: Baculoviral IAP repeat-containing protein 5 (Homo sapiens) (UniProt O15392); assay: In vivo inhibition of survivin in NSG mouse xenografted in human PC3 cells assessed as reduction in survivin expression at 100 mg/kg, po administered via gavage every other day for 10 times and measured post last dose by Western blot analysis; assay type: functional, organism-based; details: PC-3; summary of the method: as §3
[26] = Toxicity in NSG mouse xenografted in human PC3 cells assessed as effect on body weight at 100 mg/kg, po administered via gavage every other day for 10 times and measured every 2 days during compound dosing; assay type: organism-based, PC-3; details: in vivo, 48 h; summary of the method: as §3
LNCaP C4-2 [27] = assay: Down regulation of CIAP2 expression in human C4-2 cells by Western blot analysis; assay type: functional, cell-based
LNCaP C4-2 [28] = assay: Induction of apoptosis in human C4-2 cells assessed as increase in cleavage of caspase-3 by Western blot analysis; assay type: functional, cell-based; summary of the method: as §2
PC-3 [29] = assay: Induction of apoptosis in human PC3 cells at 3 uM measured after 48 hrs by Annexin V-FITC/propidium iodide staining based flow cytometry relative to control; assay type: functional; summary of the method: as §5
DU-145 = assay: Effect on basal SEAP reporter activity in human DU145 cells measured after 24 hrs by mammalian two hybrid assay; assay type: ADME, cell-based; details: du-145, 24 h
Summary of the method: (§6)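 Mammalian two-hybrid assay in DU145 cells seeded at 1 × 10^5/well, cultured 24 h, then transfected with GAL4-DBD (pBIND) and VP16 (pACT) fusions plus pGSEAP reporter and a firefly luciferase plasmid. Survivin–survivin or p53–large T antigen pairs were used; vector served as control. Two days later, cells were treated for 24 h. SEAP was measured by chemiluminescence and normalized using luciferase for transfection efficiency.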

PC-3 [30] = assay: Down regulation of XIAP expression in human PC3 cells by Western blot analysis; assay type: functional, cell-based
[31] = target: Baculoviral IAP repeat-containing protein 5 (Homo sapiens) (UniProt O15392); assay: In vivo inhibition of survivin in NSG mouse xenografted in human PC3 cells assessed as reduction in survivin expression at 100 mg/kg, po administered via gavage every other day for 10 times and measured post last dose by immunofluorescence analysis; assay type: functional, organism-based; details: PC-3; summary of the method: as §3
LNCaP C4-2 [32] = assay: Cytotoxicity against human C4-2 cells transfected with HA-tagged survivin assessed as reduction in cell viability measured after 72 hrs by methylene blue staining based assay; assay type: functional; details: LNCaP C4-2, 72 h
Homo sapiens = organism: Homo sapiens; assay: Inhibition of p53-large T antigen (unknown origin) dimerization assessed as reduction in SEAP reporter expression measured after 24 hrs by mammalian two hybrid assay; summary of the method: as §6
LNCaP C4-2 [33] = assay: Down regulation of CIAP1 expression in human C4-2 cells by Western blot analysis; assay type: functional, cell-based

In the case of Cc1ccc(-c2ccc(/C=N/Nc3nc4nonc4nc3Nc3ccc(Br)cc3)o2)cc1Cl, the IC50 (PC-3 [1]) is reported as 3.3 µM.
Cc1cccc(Nc2nc3nonc3nc2N/N=C/c2cc3c(cc2[N+](=O)[O-])OCO3)c1C gave an IC50 (PC-3 [1]) of 2.6 µM.
For O=C(Nc1nc2ccccc2nc1Nc1ccc(F)cc1)c1ccc2c(c1)OCO2, the IC50 (PC-3 [2]) was 20.7 µM and the IC50 (LNCaP C4-2 [3]) was 14.3 µM.
Molecule Cc1cccc(Nc2nc3nonc3nc2N/N=C/c2ccc(-c3cccc(C(=O)O)c3)o2)c1C has an IC50 (PC-3 [2]) of 8.1 µM and an IC50 (LNCaP C4-2 [3]) of 9.1 µM.
CCOC(=O)c1ccc(Nc2nc3nonc3nc2N/N=C/c2c[nH]nc2-c2ccccc2)cc1 gave an IC50 (PC-3 [1]) of 3.5 µM.
Molecule Cc1cccc(Nc2nc3nonc3nc2N/N=C/c2ccc(-c3ccc(Cl)c([N+](=O)[O-])c3)o2)c1C has an IC50 (PC-3 [1]) of 7.2 µM.
In the case of O=C1N=c2ccc(Nc3nc4nonc4nc3N/N=C/c3ccccc3OCc3ccc(Cl)cc3Cl)cc2=N1, the IC50 (PC-3 [1]) is reported as 60.3 µM.
O=C(Nc1nc2ccccc2nc1Nc1ccc(F)cc1)c1ccccc1 showed an IC50 (PC-3 [2]) of 19.7 µM and an IC50 (LNCaP C4-2 [3]) of 12.7 µM.
In the case of Fc1ccc(Nc2nc3ccccc3nc2Nc2ccc(F)cc2)cc1, the IC50 (LNCaP C4-2 [4]) is reported as 2 µM, the Activity (PC-3 [5]) is reported as “inactive” and the Activity (PC-3 [6]) is reported as “Dose-dependent effect”. For the same molecule, the IC50 (PC-3 [2]) was 4.8 µM, the Activity (PC-3 [7]) was “Active” and the Activity (LNCaP C4-2 [8]) was “inactive”. For the same molecule, the inhibition [9] was “inactive”, the Activity (PC-3 [10]) was “Active” and the inhibition [11] was “inactive”. The T1/2 [12] was 50 min, the T1/2 [13] was 25 min and the Activity [14] was “Non-Toxic”. For the same molecule, the Activity (PC-3 [15]) was “Active”, the Activity (LNCaP C4-2 [16]) was 48% and the solubility [17] was “Soluble”. For the same molecule, the Activity [18] was “Non-Toxic”, the Activity (LNCaP C4-2 [19]) was “Active” and the Activity (PC-3 [20]) was “inactive”. The Activity (PC-3 [21]) was “Active”, the Activity [22] was “Non-Toxic” and the Activity [23] was “Non-Toxic”. For the same molecule, the Activity [24] was “Non-Toxic”, the inhibition [25] was “Active” and the Activity [26] was “Non-Toxic”. The Activity (LNCaP C4-2 [27]) was “inactive”, the Activity (LNCaP C4-2 [28]) was “Dose-dependent effect” and the Activity (PC-3 [29]) was 39%. The Activity (DU-145) was “Non-Toxic”, the Activity (PC-3 [30]) was “inactive” and the inhibition [31] was “Active”. The IC50 (LNCaP C4-2 [32]) was 7 µM, the inhibition (Homo sapiens) was “inactive” and the Activity (LNCaP C4-2 [33]) was “inactive”. For the same molecule, the IC50 (LNCaP C4-2 [3]) was 3.1 µM.
Molecule Cc1cccc(Nc2nc3ccccc3nc2Nc2cccc(C)c2C)c1C has an IC50 (PC-3 [2]) of 24.8 µM and an IC50 (LNCaP C4-2 [3]) of 17.6 µM.
With CC(C)(C)c1ccc(Nc2nc3ccccc3nc2Nc2ccc(C(C)(C)C)cc2)cc1 the IC50 (PC-3 [2]) was 18.2 µM and the IC50 (LNCaP C4-2 [3]) was 18.6 µM.
